# Measurements published in ChEMBL document CHEMBL3259651, “Bis(4-hydroxy-2H-chromen-2-one): synthesis and effects on leukemic cell lines proliferation and NF-κB regulation” (Bioorg Med Chem, 2014).
# The source made the active and inactive calls. The calls are words filed in the database; no cut-off is given here.
# What was measured:
# K562 = assay: Cytotoxicity against human K562 cells assessed as growth inhibition at 10 to 100 uM after 24 to 72 hrs by trypan blue exclusion assay; type: functional, cell-based
# Summary of the method: (§1)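 Trypan blue counting of proliferation (cells/mL) and viability. Exponential-phase cells were seeded at 200,000 cells/mL in RPMI 1640 with 10% heat-inactivated FCS at 37 °C and 5% CO2. They were treated from 50 mM DMSO stocks against DMSO-matched controls and read at 24, 48 and 72 h (PBMCs at 24 and 48 h).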
# [1] = molecular target: T1, Nuclear factor NF-kappa-B complex (Homo sapiens) (UniProt Q00653+P19838+Q04206); assay: Inhibition of NF-kappaB transactivation in TNF-alpha-stimulated human K562 cells at 10 to 100 uM preincubated for 2 hrs followed by TNF-alpha challenge measured after 6 hrs by dual luciferase reporter gene assay; type: cell-based
# T1 sequence (Q00653 whole entry, looked up, one chain of several): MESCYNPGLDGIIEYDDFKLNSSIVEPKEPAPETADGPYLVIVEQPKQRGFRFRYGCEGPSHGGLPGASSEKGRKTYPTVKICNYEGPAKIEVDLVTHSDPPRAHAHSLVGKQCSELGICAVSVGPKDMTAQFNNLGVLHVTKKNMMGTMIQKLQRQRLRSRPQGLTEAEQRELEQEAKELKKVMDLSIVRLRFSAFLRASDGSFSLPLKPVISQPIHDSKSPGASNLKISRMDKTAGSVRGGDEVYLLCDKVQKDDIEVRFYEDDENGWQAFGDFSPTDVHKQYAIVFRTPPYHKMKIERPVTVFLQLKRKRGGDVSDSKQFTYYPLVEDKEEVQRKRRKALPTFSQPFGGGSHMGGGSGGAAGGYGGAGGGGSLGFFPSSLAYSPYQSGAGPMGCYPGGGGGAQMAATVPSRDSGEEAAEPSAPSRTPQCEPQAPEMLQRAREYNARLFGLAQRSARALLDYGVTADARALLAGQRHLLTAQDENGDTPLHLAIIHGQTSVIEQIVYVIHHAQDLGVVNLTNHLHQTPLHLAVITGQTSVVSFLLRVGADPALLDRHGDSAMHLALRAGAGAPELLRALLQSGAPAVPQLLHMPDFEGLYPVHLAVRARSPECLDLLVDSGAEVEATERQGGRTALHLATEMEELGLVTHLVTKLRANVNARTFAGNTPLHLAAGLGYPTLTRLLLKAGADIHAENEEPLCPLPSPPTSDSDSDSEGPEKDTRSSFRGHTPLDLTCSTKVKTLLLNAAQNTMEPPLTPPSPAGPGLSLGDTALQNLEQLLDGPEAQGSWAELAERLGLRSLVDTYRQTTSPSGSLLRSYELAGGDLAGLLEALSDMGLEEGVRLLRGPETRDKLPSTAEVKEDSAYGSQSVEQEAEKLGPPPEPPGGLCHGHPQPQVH
# T1 sequence (Q04206 whole entry, looked up, one chain of several): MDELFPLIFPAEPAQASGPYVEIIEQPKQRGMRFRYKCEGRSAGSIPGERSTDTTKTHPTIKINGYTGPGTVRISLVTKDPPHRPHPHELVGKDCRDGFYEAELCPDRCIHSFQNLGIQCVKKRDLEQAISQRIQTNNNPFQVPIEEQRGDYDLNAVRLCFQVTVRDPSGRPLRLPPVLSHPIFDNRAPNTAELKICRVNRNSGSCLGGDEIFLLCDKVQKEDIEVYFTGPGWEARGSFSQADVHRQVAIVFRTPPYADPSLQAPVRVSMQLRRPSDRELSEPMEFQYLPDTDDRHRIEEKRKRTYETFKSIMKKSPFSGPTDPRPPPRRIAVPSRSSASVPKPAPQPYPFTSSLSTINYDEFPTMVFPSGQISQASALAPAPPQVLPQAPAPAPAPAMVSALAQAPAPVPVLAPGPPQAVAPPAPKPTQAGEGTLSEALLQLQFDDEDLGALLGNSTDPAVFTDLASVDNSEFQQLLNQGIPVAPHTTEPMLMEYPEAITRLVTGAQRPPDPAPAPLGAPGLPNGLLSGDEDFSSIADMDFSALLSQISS
# Summary of the method: (§2)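 Cells co-transfected with 5 µg of a firefly luciferase reporter carrying five consensus NF-κB sites plus 5 µg of a Renilla TK control plasmid. 24 h later, compound for 2 h, then ± 20 ng/ml TNF-α for 6 h more. Firefly:Renilla ratio, TNF-α-only cells set to 100%. Three independent measurements in quadruplicate.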
# Jurkat [2] = assay: Cytotoxicity against human Jurkat cells assessed as growth inhibition at 10 uM after 48 hrs by trypan blue exclusion assay; type: functional, cell-based; summary of the method: as §1
# Jurkat [3] = assay: Cytotoxicity against human Jurkat cells assessed as growth inhibition at 25 uM after 24 hrs by trypan blue exclusion assay; type: functional, cell-based; summary of the method: as §1
# K652 = assay: Cytotoxicity against human […] cells assessed as growth inhibition at 25 uM after 24 hrs by trypan blue exclusion assay; type: functional, cell-based; summary of the method: as §1
# Jurkat [4] = assay: Cytotoxicity against human Jurkat cells assessed as growth inhibition at 50 uM after 24 to 72 hrs by trypan blue exclusion assay; type: functional, cell-based; summary of the method: as §1
# Jurkat [5] = assay: Cytotoxicity against human Jurkat cells assessed as reduction of cell viability at 50 uM after 24 hrs by trypan blue exclusion assay; type: functional, cell-based; summary of the method: as §1
# Jurkat [6] = assay: Cell cycle arrest in human Jurkat cells assessed as accumulation at G0/G1 phase at 50 uM at 8 hrs by propidium iodide staining-based flow cytometric analysis; type: functional
# Summary of the method: (§3)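 Cells in exponential phase at 200,000 cells/mL in RPMI 1640 with 10% heat-inactivated FCS, 37 °C, 5% CO2, treated from DMSO stocks alongside DMSO vehicle controls. Cell cycle distribution was analysed at time points between 8 and 72 h.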
# [7] = Cell cycle arrest in human […] cells assessed as accumulation at G0/G1 phase at 25 uM measured at 24 hrs by propidium iodide staining-based flow cytometric analysis; type: functional; summary of the method: as §3
# PBMC = assay: Cytotoxicity against human PBMC assessed as effect on cell viability at >100 uM after 24 to 48 hrs by trypan blue exclusion assay; type: cell-based; summary of the method: as §1
# [8] = molecular target: T1, Nuclear factor NF-kappa-B complex (Homo sapiens); assay: Inhibition of NF-kappaB transactivation in TNF-alpha-stimulated human K562 cells preincubated for 2 hrs followed by TNF-alpha challenge measured after 6 hrs by dual luciferase reporter gene assay; type: cell-based; summary of the method: as §2
# [9] = molecular target: T1, Nuclear factor NF-kappa-B complex (Homo sapiens); assay: Inhibition of NF-kappaB transactivation in TNF-alpha-stimulated human Jurkat cells preincubated for 2 hrs followed by TNF-alpha challenge measured after 6 hrs by dual luciferase reporter gene assay; type: cell-based; summary of the method: as §2
# [10] = molecular target: T1, Nuclear factor NF-kappa-B complex (Homo sapiens); assay: Inhibition of NF-kappaB in human K562 cells assessed as reduction of TNF-alpha-induced ICAM1 mRNA expression preincubated for 2 hrs followed by TNF-alpha challenge measured after 6 hrs by qRT-PCR analysis; type: cell-based
# Summary of the method: (§4)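 K-562 cells given compound for 2 h, then cultured ± 20 ng/ml TNF-α for 6 h. Total RNA analysed by qRT-PCR with ICAM1- and CFLAR-specific primers, expressed as target/β-actin mRNA ratio; mean ± SD of 3 independent experiments.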
# [11] = molecular target: T1, Nuclear factor NF-kappa-B complex (Homo sapiens); assay: Inhibition of NF-kappaB in human K562 cells assessed as reduction of TNF-alpha-induced CFLAR mRNA expression preincubated for 2 hrs followed by TNF-alpha challenge measured after 6 hrs by qRT-PCR analysis; type: cell-based; summary of the method: as §4
# [12] = molecular target: T2, Nuclear factor NF-kappa-B p105 subunit (Homo sapiens) (UniProt P19838); assay: Inhibition of NF-kappaB p50 subunit translocation from cytoplasm to nucleus in TNF-alpha-stimulated human Jurkat cells at 40 uM preincubated for 2 hrs followed by TNF-alpha challenge measured after 2 to 90 mins by Western blot analysis; type: cell-based
# T2 sequence (whole entry): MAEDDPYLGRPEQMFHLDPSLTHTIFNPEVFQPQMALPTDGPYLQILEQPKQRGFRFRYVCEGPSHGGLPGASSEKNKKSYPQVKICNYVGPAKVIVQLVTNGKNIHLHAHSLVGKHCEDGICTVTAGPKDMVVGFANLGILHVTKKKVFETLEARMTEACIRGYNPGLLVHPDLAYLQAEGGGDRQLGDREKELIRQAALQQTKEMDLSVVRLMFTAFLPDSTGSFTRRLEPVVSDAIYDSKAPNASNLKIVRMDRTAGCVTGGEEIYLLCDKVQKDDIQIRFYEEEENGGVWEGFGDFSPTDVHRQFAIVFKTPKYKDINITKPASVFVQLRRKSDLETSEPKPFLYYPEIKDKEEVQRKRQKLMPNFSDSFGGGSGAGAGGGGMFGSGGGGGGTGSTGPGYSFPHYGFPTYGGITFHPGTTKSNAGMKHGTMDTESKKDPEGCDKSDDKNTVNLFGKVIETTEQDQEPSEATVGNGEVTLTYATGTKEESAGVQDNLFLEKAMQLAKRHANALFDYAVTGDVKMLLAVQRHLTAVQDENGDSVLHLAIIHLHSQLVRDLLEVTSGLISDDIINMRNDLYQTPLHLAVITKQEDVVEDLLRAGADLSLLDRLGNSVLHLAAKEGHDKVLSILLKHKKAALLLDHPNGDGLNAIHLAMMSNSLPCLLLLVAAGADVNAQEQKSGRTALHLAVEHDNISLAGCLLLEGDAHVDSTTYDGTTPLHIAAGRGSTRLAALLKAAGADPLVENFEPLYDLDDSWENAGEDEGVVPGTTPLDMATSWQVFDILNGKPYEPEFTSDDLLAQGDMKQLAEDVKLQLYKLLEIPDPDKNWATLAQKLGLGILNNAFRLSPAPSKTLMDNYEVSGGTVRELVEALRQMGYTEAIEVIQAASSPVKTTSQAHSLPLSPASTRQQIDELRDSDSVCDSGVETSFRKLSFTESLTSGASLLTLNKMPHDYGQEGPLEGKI
# Summary of the method: (§5)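 JURKAT cells pretreated 2 h with 40 µM compound, then ± 20 ng/ml TNF-α for the indicated times. Cytoplasmic and nuclear fractions immunoblotted; loading and fraction purity checked with lamin B and α-tubulin. Blots representative of three independent experiments.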
# [13] = molecular target: Transcription factor p65 (Homo sapiens) (UniProt Q04206); assay: Inhibition of NF-kappaB p65 subunit translocation from cytoplasm to nucleus in TNF-alpha-stimulated human Jurkat cells at 40 uM preincubated for 2 hrs followed by TNF-alpha challenge measured after 2 to 90 mins by Western blot analysis; type: cell-based; summary of the method: as §5
# Chain of Transcription factor p65 (Homo sapiens) (Q04206 whole entry): as the sequence (Q04206 whole entry, looked up, one chain of several) above
# [14] = molecular target: T3, NF-kappa-B inhibitor alpha (Homo sapiens) (UniProt P25963); assay: Inhibition of IkappaB-alpha degradation in TNF-alpha-stimulated human Jurkat cells at 40 uM preincubated for 2 hrs followed by TNF-alpha challenge measured after 2 to 90 mins by Western blot analysis; type: cell-based; summary of the method: as §5
# T3 sequence (whole entry): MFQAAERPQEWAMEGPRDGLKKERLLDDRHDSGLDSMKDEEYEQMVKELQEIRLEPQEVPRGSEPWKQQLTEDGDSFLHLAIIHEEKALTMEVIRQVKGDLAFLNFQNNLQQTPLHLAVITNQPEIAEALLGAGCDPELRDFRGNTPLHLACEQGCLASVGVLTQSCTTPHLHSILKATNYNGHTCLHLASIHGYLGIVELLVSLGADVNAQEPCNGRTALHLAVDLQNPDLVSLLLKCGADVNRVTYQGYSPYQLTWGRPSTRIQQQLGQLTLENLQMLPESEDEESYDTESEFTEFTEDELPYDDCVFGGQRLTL
Compound,growth inhibition (GI) (K562),inhibition [1],growth inhibition (GI) (Jurkat [2]),growth inhibition (GI) (Jurkat [3]),growth inhibition (GI) (K652),growth inhibition (GI) (Jurkat [4]),Activity (Jurkat [5]),Activity (Jurkat [6]),Activity [7],Activity (PBMC),inhibition [8],inhibition [9],inhibition [10],inhibition [11],inhibition [12],inhibition [13],inhibition [14]
CCC(=O)c1ccccc1O,inactive,inactive,,,,,,,,,,,,,,,
O=c1cc(O)c2ccccc2o1,inactive,inactive,,,,,,,,,,,,,,,
O=C(CC(c1c(O)c2ccccc2oc1=O)c1c(O)c2ccccc2oc1=O)c1ccccc1O,,,Active,Active,Active,Active,Active,Active,Active,Non-toxic,Dose-dependent effect,Dose-dependent effect,Dose-dependent effect,Dose-dependent effect,Active,Active,Active
